The values below come from ChEMBL document CHEMBL3425408, “Design, synthesis, in vitro, and in vivo anticancer and antiangiogenic activity of novel 3-arylaminobenzofuran derivatives targeting the colchicine site on tubulin” (J Med Chem, 2015).

As usually defined, the IC50 is the concentration at which inhibition is half-maximal. Low readings indicate greater potency in that assay, high ones weaker potency in that assay. For orientation: inhibition means the percentage by which the read-out fell short of the control. A word on the inhibition in vivo: it is the drop in the measured response relative to a control, in per cent.

Data set [1] has as its system HUVEC. As to the kind of experiment: Antivascular activity in HUVEC assessed as distruption of capillary like tube formation at 5 to 25 nM after 3 hrs by matrigel assay. The format is functional, cell-based. Particulars: Homo sapiens. In a few lines: (§1)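 Tube-disruption assay: HUVECs (passages 1–6) plated on gelled Matrigel and allowed 6 h to form capillary-like networks. Compound then added to the preformed networks for 1 or 3 h. Five fields per well photographed. Area covered, total network length, mesh number and branching points measured as percent change from complete-medium controls. Three independent experiments.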

The subject of data set [2] is HUVEC. As to the kind of experiment: Antivascular activity in HUVEC assessed as inhibition of endothelial cell migration to tumor site at 5 nM after 24 hrs by wound-healing assay. The format is functional, cell-based. The conditions noted are these: Homo sapiens. An outline of the steps:
(§2)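 Scratch assay: confluent HUVEC monolayer on 0.1% collagen I wounded with a pipette tip and washed with PBS. Cells treated with compound and photographed at set times. Wound width measured in four areas and compared with the initial width to give gap closure. Three independent experiments.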

Data set [3] concerns Chorioallantoic membrane. As to the kind of experiment: Induction of blood vessel formation in chick embryo chorioallantoic membrane (CAM) at 100 pmol/egg. The format is functional, tissue-based. The conditions noted are these: Gallus gallus.
Data set [4] has as its system HeLa. Put plainly: Induction of apoptosis in human HeLa cells assessed as increase in Mcl-1 expression at 100 to 250 nM after 24 hrs by Western blotting analysis. In general terms: Immunoblotting shows a protein as a band on a membrane.
Data set [5] has as its system HT-29. As to the kind of experiment: Antiproliferative activity against human HT-29 cells after 72 hrs by (3-(4,5-dimethylthiazol-2-yl)-2,5-diphenyltetrazolium bromide test. The conditions noted are these: HT-29, 72 h. The format is functional, cell-based.
In data set [6] the test system is HeLa. Put plainly: Effect on phosphatase cdc25 expression in human HeLa cells at 100 to 250 nM after 24 to 48 hrs by Western blot analysis. The format is functional, cell-based. In a few lines:
(§3)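 HeLa cells treated 24 or 48 h. Lysates cleared at 15000g, and 10 μg protein run on 7.5–15% SDS-PAGE and blotted to PVDF. Membranes blocked in 5% BSA and probed for cyclin B, p-cdc2 Tyr15 and cdc25c, then detected with peroxidase secondary and ECL. Blots stripped and reprobed for β-actin as loading control.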

Data set [7] relates to PBL. Put plainly: Cytotoxicity against human PHA-stimulated PBL cells after 72 hrs by MTT assay. The format is cell-based. An outline of the steps: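 PBLs came from healthy donors by Lymphoprep gradient, were washed and left overnight in RPMI-1640 with 10% FBS. Nonadherent cells at 5 × 10^5 cells/mL were stimulated with 2.5 μg/mL PHA and given a range of concentrations for 72 h. […] Mean ± SEM of three experiments.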
A general note: Formazan colour is commonly taken as a measure of viable cells.

Data set [8] addresses Tubulin (Bos taurus) (UniProt Q6B856+Q862L2+Q862F3). Put plainly: Displacement of [3H]colchicine from bovine brain tubulin at 5 uM after 20 mins by scintillation counting analysis. In a few lines: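 Reaction mixtures held 1 μM tubulin, 5 μM [3H]colchicine and 5 μM test compound. Inhibition of radiolabelled colchicine binding was reported as percent inhibition.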
(Loss of bound radioactivity is the signal in a displacement assay; it reports binding, not function.)

Data set [9] deals with HeLa. As to the kind of experiment: Induction of apoptosis in human HeLa cells assessed as increase in proportion of cells with depolarized mitochondria at 100 to […] by JC1 staining based flow cytometry. The format is functional, cell-based. In a few lines:
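HeLa cells treated 24 or 48 h, then stained with JC-1. Cells with depolarized mitochondria quantified by flow cytometry. Three independent experiments.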

Data set [10] concerns HUVEC. As to the kind of experiment: Antivascular activity in HUVEC assessed as distruption of capillary like tube formation at 5 to 25 nM after 1 hr by matrigel assay. The format is functional, cell-based. Particulars: Homo sapiens. An outline of the steps:
as §1

Data set [11] has as its system Chorioallantoic membrane. As to the kind of experiment: Antivascular activity in chick embryo chorioallantoic membrane (CAM) assessed as inhibition of FGF-induced blood vessel formation at 1 pmol/egg by microscopically measured on day 11. The conditions noted are these: Gallus gallus. The format is functional, tissue-based. In a few lines:
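CAM assay: alginate sponges carrying FGF plus compound (0.1–1.0 pmol per pellet) grafted onto the CAM of fertilized chicken eggs on day 11 of development. Blood vessels converging toward the implant counted under a stereomicroscope at 5× after 72 h (day 14). At least six eggs per group.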

For data set [12], the system named is HeLa. Put plainly: Induction of cell cycle arrest in human HeLa cells assessed as increase in cyclin B expression at 100 nM after 24 hrs by Western blot analysis. The format is functional, cell-based. In a few lines: as §3
For data set [13], the system named is Mus musculus. Put plainly: In vivo antitumor activity against mouse BNL 1ME A.7R.1 cells allografted in Balb/c mouse assessed as reduction in tumor growth at 5 mg/kg, ip up to 8 days relative to vehicle treated control. Also noted: dose 5 mg/kg. The format is functional, organism-based. An outline of the steps: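 Male Balb/c mice, 8 weeks old, received 10^7 BNL 1ME A.7R.1 cells in 200 μL PBS subcutaneously in the dorsal region. Mice were randomised into groups of 5 and dosed ip daily from day 2. Vehicle was 0.9% NaCl with 5% PEG 400 and 0.5% Tween 80, at 7 μL/g. Tumours were measured daily by caliper for 7 days; V = AB²/2.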

Data set [14] deals with HUVEC. As to the kind of experiment: Cytotoxicity against HUVEC cells at 5 to 25 nM. The format is cell-based. Particulars: human, 0.025 µM.
For data set [15], the system named is Mus musculus. As to the kind of experiment: In vivo antitumor activity against mouse BNL 1ME A.7R.1 cells allografted in Balb/c mouse assessed as reduction in tumor growth at 10 mg/kg, ip up to 8 days relative to vehicle treated control. The format is functional, organism-based. Also noted: dose 10 mg/kg. An outline of the steps: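 Male Balb/c mice (8 weeks old) implanted s.c. in the dorsal region with 10^7 BNL 1ME A.7R.1 cells in PBS. Dosed i.p. daily from the second day at 5 or 10 mg/kg, in vehicle of 0.9% NaCl with 5% PEG 400 and 0.5% Tween 80 (7 μL/g). Tumors measured daily with calipers for 7 days, volume = AB²/2. Five mice per group.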

Data set [16] concerns HeLa. Put plainly: Induction of cells cycle arrest in human HeLa cells assessed as cell arrest at G2/M phase at > 60 nM after 24 hrs by propidium iodide based flow cytometric analysis. The format is functional. In a few lines: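 HeLa or Jurkat cells (5 × 10^5) treated 24 h. Cells fixed in ice-cold 70% ethanol, lysed with RNase A and 0.1% Triton X-100, and stained with propidium iodide. DNA content analyzed by flow cytometry to give cell-cycle phase distribution.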

Data set [17] relates to HUVEC. Put plainly: Antivascular activity in HUVEC assessed as inhibition of endothelial cell migration to tumor site at 25 nM after 6 hrs by wound-healing assay. The conditions noted are these: Homo sapiens. The format is functional, cell-based. In a few lines: as §2
Data set [18] is described as follows: Antivascular activity in mouse B16-BL6 cells allografted in C57/BL6 mouse assessed as reduction blood vessel formation in tumor measured at 30 mg/kg, ip after 24 hrs. Particulars: route intraperitoneal. The format is functional. An outline of the steps:
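C57BL/6 mice (6 weeks old) given 10^5 BL6-B16 melanoma cells s.c. in the dorsolateral flank in PBS. At 300 mm3 tumor volume, single i.p. dose of 30 mg/kg in DMSO. Tumors harvested 24 h later, frozen in OCT and cut into 4–5 μm sections. CD31-positive vessels counted in 5 fields per section (40× objective). Five mice per group.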

Calls of active or inactive are those of the source. The calls are words filed in the database; no cut-off is given here.

Turning to `COC(=O)c1oc2cc(OC)ccc2c1Nc1cc(OC)c(OC)c(OC)c1`, the outcome in [1], in data set [2], in data set [4], in data set [10], in [12] and in data set [15] was Active. In addition, in data set [17], the outcome was Active. For the same compound, the outcome in [3], in [6] and in data set [13] was inactive. Besides, the figures for the IC50 in [5] and in data set [7] were 0.003 µM and greater than 10 µM, respectively. The inhibition in data set [8] turned out to be 83%. Also, the figures for the Activity entry in [9], in data set [14] and in [16] were “Dose-dependent effect”, “Non-toxic” and greater than 70%, respectively. In addition, the inhibition result in data set [11] is “Active”. For the same compound, the inhibition in vivo at 30 mg/kg in data set [18] was 20%.
On to `CCOC(=O)c1oc2cc(OC)ccc2c1Nc1cc(OC)c(OC)c(OC)c1`, for which the result in data set [4] and in data set [6] was inactive. Also, the results for the half-inhibitory concentration (IC50) in data set [5] and in [7] were 0.017 µM and 6.3 µM, respectively. Besides, the inhibition in data set [8] came out at 74%. Further, the Activity entry was “Dose-dependent effect” in [9] and greater than 70% in [16]. Besides, the result in [12] was Active.
